Assay results: the array DNA melting data of Ke et al. (doi:10.1101/2024.01.08.574731)

Experiments:
[1] = folding enthalpy; higher = less favourable; fluorescence melt of hairpins on a sequencing array, two-state fit; conditions: sodium 0.088 M
Outline: (§1)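 Melting temperature and folding enthalpy were derived from bootstrapped two-state fits. The fitted temperatures were raised by 9.35 °C to agree with UV melts, and four replicates were combined by inverse variance. The underlying data were Cy3 fluorescence images of library hairpins, with annealed Cy3 and quencher oligos, on a sequenced MiSeq flow cell in 50 mM Na-HEPES pH 8.0, 25 mM NaCl, taken in 2.5 °C steps up to 60 °C, normalised to pre-quench Cy3 and to control constructs.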

[2] = melting temperature; fluorescence melt of hairpins on a sequencing array, two-state fit, raised by 9.35 °C to match UV melts; conditions: sodium 0.088 M
Outline: as §1

Row | Sequence | folding enthalpy [1] | Tm [2]
1 | GATCTACGCATAGATC ((((((....)))))) | -28.5 kcal/mol | 42.7 °C
2 | GGTGAAGGAAACTTCATC (.(((((....))))).) | -25.3 kcal/mol | 42.1 °C
3 | GATCAGATGGCTGATC ((((((....)))))) | -30.4 kcal/mol | 49.3 °C
4 | GGTAAGGGAAACCTTATC (.(((((....))))).) | -25.6 kcal/mol | 38.1 °C
5 | GAATAGGGAAACCTATTC (((((((....))))))) | -42.1 kcal/mol | 50 °C
6 | GATCCGTGGTCGGATC ((((((....)))))) | -38.8 kcal/mol | 58.7 °C
7 | GATCGTGCGACGATC ((((((...)))))) | -38.4 kcal/mol | 56.8 °C
8 | GAACGCGAAAGCGTATTC ((((((....)))..))) | -7.69 kcal/mol | 35.8 °C
9 | GGGCACGGAAACGCGCCC ((((.((....)).)))) | -44 kcal/mol | 64.3 °C
10 | GTGTGCCGAAAGGCCCAC (((.(((....))).))) | -25.3 kcal/mol | 53.1 °C
11 | GATCTTGGCTAAGATC ((((((....)))))) | -45.1 kcal/mol | 48.2 °C
12 | GACCATGGAAACGTGGTC (((((.(....).))))) | -42.7 kcal/mol | 52.6 °C
13 | GCGGGGCGAAAGCACAGC ((.(.((....)).).)) | -31.8 kcal/mol | 65.4 °C
14 | GCGGCCGGAAACGGCCAC (.(((((....))))).) | -9.59 kcal/mol | 53 °C
15 | GCACTGCGAAAGCGGAGC ((.(.((....)).).)) | -19.8 kcal/mol | 49.9 °C
16 | GCGACCGTTCGC ((((....)))) | -22.8 kcal/mol | 49.1 °C
17 | GTCGGTCGAAAGACGAC (((.(((....)))))) | -29.2 kcal/mol | 55.1 °C
18 | GATCTCTGTGAGATC ((((((...)))))) | -42.6 kcal/mol | 54.9 °C
19 | GTGTGACGAAAGTCTCAC (((.(((....))).))) | -31.9 kcal/mol | 55.9 °C
20 | GACTAGCGAAAGCTGGTC (((.(((....))).))) | -34.1 kcal/mol | 61 °C
21 | GTAGCCCGAAAGGGGTAC (((.(((....))).))) | -32 kcal/mol | 68.5 °C
22 | GCGACGTTTCGC ((((....)))) | -17.9 kcal/mol | 47.8 °C
23 | CGACCGGAAACGGGATCG ((((((....)))..))) | -15.7 kcal/mol | 38.8 °C

Row | Sequence | folding enthalpy [1] | Tm [2]
24 | GCACGACGAAAGTCCTGC (((.(((....))).))) | -26.8 kcal/mol | 45.6 °C
25 | GCCTTGGCGAAAGCCGGC (((..(((....)))))) | -12.9 kcal/mol | 56.9 °C
26 | CGTTCCGGAAACGGTACG (((.(((....))).))) | -31.5 kcal/mol | 50 °C
27 | GCCGGATCGAAAGATGGC (((..(((....)))))) | -17.6 kcal/mol | 46 °C
28 | GTCAAGGGAAACCTTGGC (.(((((....))))).) | -33.1 kcal/mol | 49.4 °C
29 | CGCATACGGAAACGTGCG (((..(((....)))))) | -30.2 kcal/mol | 48.9 °C
30 | GCCGATGCGAAAGCAGGC (((..(((....)))))) | -20.1 kcal/mol | 58.5 °C
31 | GCTGGTGGAAACATCGGC ((.(.((....)).).)) | -30.4 kcal/mol | 43 °C
32 | TTACCGAAAGGTAA (((((....))))) | -16.7 kcal/mol | 50.4 °C
33 | GGGAGTGCGAAAGCACCC (((..(((....)))))) | -11.6 kcal/mol | 55.2 °C
34 | GCAGGCGAAAGCCATGC ((((((....))).))) | -19.9 kcal/mol | 61 °C
35 | GCACCTCGAAAGAGTTGC (((.(((....))).))) | -28.1 kcal/mol | 48.6 °C
36 | GCTAATCGAAAGATAAGC (((.(((....))).))) | -26.2 kcal/mol | 42.8 °C
37 | GCGATTCCGAAAGGACGC (((..(((....)))))) | -26.3 kcal/mol | 46 °C
38 | GCATGGGGAAACCCACGC ((.((((....)))).)) | -23.8 kcal/mol | 46.7 °C
39 | GATAGCGAAAGCTTAATC ((((((....)))..))) | -10.8 kcal/mol | 25.3 °C
40 | AATACGAAAGTATT (((((....))))) | -15.3 kcal/mol | 44.8 °C
41 | GCATTACCGAAAGGTTGC (((..(((....)))))) | -20.1 kcal/mol | 40 °C
42 | GGGTCCGAAAGGAACCC ((((((....))).))) | -22.1 kcal/mol | 64.1 °C
43 | GTCGGCGAAAGCCGCGAC ((((((....)))..))) | -11.6 kcal/mol | 57.7 °C
44 | GTCGAGCGAAAGCTTGAC (((.(((....))).))) | -35.4 kcal/mol | 63.9 °C
45 | GCGGAAACGAAAGTTCGC (((..(((....)))))) | -27.5 kcal/mol | 48.8 °C
46 | GATCACTCGCGTGATC ((((((....)))))) | -44.5 kcal/mol | 57.1 °C

Row | Sequence | folding enthalpy [1] | Tm [2]
47 | GCAGCGCGAAAGCCTTGC (((..((....))..))) | -12.4 kcal/mol | 40 °C
48 | GATCCAAGCTGGATC ((((((...)))))) | -28.8 kcal/mol | 50.5 °C
49 | GGGAACGAAAGTTAGCCC ((((((....)))..))) | -17.2 kcal/mol | 33.1 °C
50 | GATCGCTCAGGCGATC ((((((....)))))) | -36.1 kcal/mol | 67.9 °C
51 | GATCTCACCTGAGATC ((((((....)))))) | -44.1 kcal/mol | 53.5 °C
52 | GGCGAACGAAAGTTAGCC (((.(((....))).))) | -34.4 kcal/mol | 59.8 °C
53 | GTTGTTCGAAAGAATAAC (((.(((....))).))) | -31.6 kcal/mol | 45.6 °C
54 | GTAGGACGAAAGTCTTAC (((.(((....))).))) | -26.2 kcal/mol | 47.7 °C
55 | GCCCAGGGAAACCCAGGC (((..((....))..))) | -25.6 kcal/mol | 44.4 °C
56 | GCCTGTGGAAACGCAGGC (((((.(....).))))) | -38 kcal/mol | 59.9 °C
57 | GGAACGGGAAACCGCTCC (((.(((....))).))) | -28.1 kcal/mol | 48.7 °C
58 | GGTGATGGAAACGTCACC (((((.(....).))))) | -49.9 kcal/mol | 53.5 °C
59 | GATCCAAGCCTGGATC ((((((....)))))) | -40 kcal/mol | 50.6 °C
60 | GGCTTGGGAAACCAAGTC (.(((((....))))).) | -29.4 kcal/mol | 52.4 °C
61 | GGAATCGAAAGATCCTCC ((((((....)))..))) | -21.4 kcal/mol | 42.7 °C
62 | GATTACCGAAAGGTTATC (((.(((....))).))) | -26.1 kcal/mol | 42.4 °C
63 | GCTTTCGAAAGAATGAGC ((((((....)))..))) | -14.8 kcal/mol | 31.9 °C
64 | GATCTGGAGCAGATC ((((((...)))))) | -28.1 kcal/mol | 45.4 °C
65 | GATCTAAGAATAGATC ((((((....)))))) | -20.4 kcal/mol | 34 °C
66 | CGTAGGCGGAAACGCACG (((..(((....)))))) | -15.1 kcal/mol | 42.1 °C
67 | GATCGTGTCTACGATC ((((((....)))))) | -38.3 kcal/mol | 59.8 °C
68 | GGGTCGGGAAACCGGCCC (((.(((....))).))) | -36.3 kcal/mol | 67.1 °C
69 | GGTGGCGAAAGCCTGACC ((((((....)))..))) | -14.2 kcal/mol | 41.9 °C

Row | Sequence | folding enthalpy [1] | Tm [2]
70 | GCGAGCGAAAGCTCCCGC ((((((....)))..))) | -11.6 kcal/mol | 42.4 °C
71 | GCTACCCCGAAAGGGAGC (((..(((....)))))) | -22.8 kcal/mol | 46.9 °C
72 | GATCGAGACGTCGATC ((((((....)))))) | -37.3 kcal/mol | 57.2 °C
73 | GGTCGTCGAAAGACTACC (((.(((....))).))) | -30.6 kcal/mol | 48.6 °C
74 | GTTATCGGAAACGATAAC (((((((....))))))) | -46.2 kcal/mol | 57 °C
75 | GGTTGTGGAAACACGACC (((.(((....))).))) | -43.2 kcal/mol | 54.5 °C
76 | GTTCTAGGAAACCAGAAC (((((.(....).))))) | -26.6 kcal/mol | 35.6 °C
77 | GTGAAGCGAAAGCTGCAC (((.(((....))).))) | -35 kcal/mol | 61 °C
78 | GTGATTCCGAAAGGACAC (((..(((....)))))) | -15.3 kcal/mol | 31.1 °C
79 | GTGTGCGAAAGCAAGCAC ((((((....)))..))) | -18.9 kcal/mol | 43.5 °C
80 | GGCCGAGGAAACCCGGCC (((((.(....).))))) | -36.9 kcal/mol | 65.5 °C
81 | GCTATCGAAAGATACAGC ((((((....)))..))) | -20.8 kcal/mol | 32.6 °C
82 | CGCGACGGAAACGTAGCG (((.(((....))).))) | -38.6 kcal/mol | 58.6 °C
83 | GCTTGGCGAAAGCCAGC (((.(((....)))))) | -14.3 kcal/mol | 59 °C
84 | GATCCGCGCCGGATC ((((((...)))))) | -33.9 kcal/mol | 60 °C
85 | GATCATCCAAATGATC ((((((....)))))) | -36.9 kcal/mol | 46.3 °C
86 | GCGAAAGGAAACTTTCGC (((((((....))))))) | -44.2 kcal/mol | 64.6 °C
87 | GTCCCTGAAAAGGGAC ((((((....)))))) | -34.6 kcal/mol | 67.7 °C
88 | GGTTCACGAAAGTGTACC (((.(((....))).))) | -36.4 kcal/mol | 52.4 °C
89 | CGACCGGAAACGGACTCG ((((((....)))..))) | -12.9 kcal/mol | 30.7 °C
90 | GATCCAGCCTTGGATC ((((((....)))))) | -37.2 kcal/mol | 53.5 °C
91 | GGGAGTGGAAACATTCCC ((((.((....)).)))) | -33.5 kcal/mol | 48.2 °C
92 | GCCGACGAAAGTCGTGGC ((((((....)))..))) | -16.3 kcal/mol | 57 °C
